Shown are actives, neighbours in structure and some others; about 2.3% of the full set was active somewhere.
TRPC6 act = mouse TRPC6 channel activators, primary screen, cell-based, HEK293, membrane potential dye. HEK293-TRPC6 membrane potential dye fluorescence; active compounds read high. AID 2550, 2010. hit rate 0.13% among 310,000. B-score at 10 µM. Short transient receptor potential channel 6 (Mus musculus), Q61143;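 active means B-score of the integrated fluorescence ratio above library mean plus 3 SD, and starting fluorescence ratio within library mean plus 5 SD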;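 further: higher score means more depolarization so channel activation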
TRPC4 agonist = activators of mouse TRPC4 channel, primary screen, Fluo4 calcium, HEK293 TRPC4beta/mu-opioid cells; Short transient receptor potential channel 4 (Mus musculus), Q9QUQ5; Fluo4 calcium fluorescence; active compounds read high; B-score at 10 µM; hit rate 0.49% among 310,000; AID 2237, 2010;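 active means B-score above 5 SD of library B-scores, and initial fluorescence ratio not above library mean plus 5 SD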;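 further: positive B-score marks a calcium rise read as TRPC4 activation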
Target sequence (Q9QUQ5 whole entry, looked up): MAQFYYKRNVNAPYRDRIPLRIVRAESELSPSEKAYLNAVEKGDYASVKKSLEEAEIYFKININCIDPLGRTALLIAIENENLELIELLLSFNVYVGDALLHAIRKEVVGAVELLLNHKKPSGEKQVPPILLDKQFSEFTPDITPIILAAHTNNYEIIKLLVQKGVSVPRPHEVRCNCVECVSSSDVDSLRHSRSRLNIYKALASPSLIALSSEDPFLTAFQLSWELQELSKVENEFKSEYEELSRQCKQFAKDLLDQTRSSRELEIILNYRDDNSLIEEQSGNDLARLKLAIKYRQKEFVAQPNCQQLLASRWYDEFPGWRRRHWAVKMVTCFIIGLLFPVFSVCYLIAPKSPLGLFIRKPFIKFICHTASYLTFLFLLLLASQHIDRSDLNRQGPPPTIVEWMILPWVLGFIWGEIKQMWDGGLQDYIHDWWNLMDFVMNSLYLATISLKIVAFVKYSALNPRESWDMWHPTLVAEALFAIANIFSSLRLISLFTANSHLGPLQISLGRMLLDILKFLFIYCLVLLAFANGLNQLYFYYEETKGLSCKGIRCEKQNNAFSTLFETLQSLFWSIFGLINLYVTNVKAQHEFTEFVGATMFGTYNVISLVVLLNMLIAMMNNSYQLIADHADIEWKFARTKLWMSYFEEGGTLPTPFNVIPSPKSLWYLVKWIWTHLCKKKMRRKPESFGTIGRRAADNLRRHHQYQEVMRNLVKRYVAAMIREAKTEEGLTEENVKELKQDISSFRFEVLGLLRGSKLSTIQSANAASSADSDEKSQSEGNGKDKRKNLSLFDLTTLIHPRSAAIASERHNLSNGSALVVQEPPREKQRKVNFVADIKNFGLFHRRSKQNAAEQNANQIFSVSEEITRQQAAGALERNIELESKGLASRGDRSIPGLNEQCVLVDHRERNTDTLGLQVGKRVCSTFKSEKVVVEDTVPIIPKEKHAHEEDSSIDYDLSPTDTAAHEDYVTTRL
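Technique: kinetic Fluo4 calcium fluorescence; Test system: TRPC4beta and mu-opioid receptor HEK293 stable cells; Measure: B-scored integrated calcium fluorescence ratio; Benchmarks: low control buffer alone, high control maximal DAMGO; Schedule: 45 min room-temperature Fluo4 loading, 110 s read.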
TRPC6 inh = mouse TRPC6 channel inhibitors, primary screen, cell-based, HEK293, membrane potential dye. B-score at 10 µM. hit rate 1.1% among 310,000. AID 2553, 2010. ACh-evoked depolarization; active compounds read low. Short transient receptor potential channel 6 (Mus musculus), Q61143;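 active means B-score under library mean minus 3 SD, initial fluorescence not abnormally high, positive integrated signal ratio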;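 further: B-score derived from integrated fluorescence ratio over the kinetic read; more negative B-score means stronger inhibition of depolarization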
TRPC4 block = inhibitors of mouse TRPC4 channel, primary screen, Fluo4 calcium, HEK293 TRPC4beta/mu-opioid cells. Short transient receptor potential channel 4 (Mus musculus), Q9QUQ5. DAMGO-evoked Fluo4 calcium flux; active compounds read low. B-score at 10 µM. hit rate 0.39% among 300,000;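 active means B-score over 3 SD under the library average, no early fluorescence shift, positive overall ratio signal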
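Assay system: Stable TRPC4beta/mu-opioid receptor HEK293 cells | Reagent: DAMGO in two steps, submaximal then maximal | Compound dosing: Single concentration per test compound | Signal: Fluo4 Ca2+ flux fluorescence | Evaluation: Per-well B score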
TRPC4 PAM = positive allosteric modulators of TRPC4, primary screen, cell-based, mouse TRPC4beta, HEK293 mu-opioid, Fluo-4 calcium | DAMGO EC20, Fluo-4 Ca2+ flux; active compounds read high | B-score at 10 µM | hit rate 0.42% among 310,000 | Short transient receptor potential channel 4 (Mus musculus), Q9QUQ5;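 active means B-score of calcium response area above 5 SD of library B-scores, with initial fluorescence ratio within 5 SD of library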
TRPC4 sel inh 2 = second selectivity test of TRPC6 inhibitors: effect on mouse TRPC4; shares compounds with TRPC6 inh; AID 2776; hit rate 42% among 920; inhibition, % at 10 µM; HEK293 TRPC4/MOR, membrane potential dye fluorescence; channel activated by saturating DAMGO dose;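 active means compounds whose fluorescence signal differed from control wells by over 3 SD, either direction, in both duplicate plates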
TRPC4 spec = mouse TRPC4 modulation by TRPC6 hits, confirmation, selectivity assay for TRPC6 inhibitor project, cell-based, HEK293 TRPC4/mu-opioid, membrane potential dye | shares compounds with TRPC6 inh | membrane potential fluorescence | activity change, negative = inhibition, % at 10 µM | hit rate 61% among 920;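 active means rise or fall in signal beyond 3 SD of buffer-only wells in both replicate plates, either sign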;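 further: integrated kinetic ratio of fluorescence range over baseline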
HEK293 MPD ctr 2-1 = nonspecific membrane potential effects, parental HEK293, confirmation, counter-screen for TRPC6 inhibitor project, cell-based, second counter screen | shares compounds with TRPC6 inh | parental HEK293 membrane potential dye fluorescence; maximal acetylcholine challenge after compound addition | signal change vs control, % at 10 µM | hit rate 31% among 920 | AID 2779, 2010;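 active means membrane potential signal moving either way by over 3 SD of the maximum-effect control, in both duplicate plates, meaning non-specific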
HEK293 MPD ctr-1 = membrane potential modulation in parental HEK293, confirmation, counter-screen for TRPC6 inhibitor project, cell-based. shares compounds with TRPC6 inh. hit rate 60% among 920. membrane potential signal change, % at 10 µM. parental HEK293 membrane potential dye fluorescence;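 active means membrane potential signal shifting up or down by more than 3 SD of buffer-only wells, on both duplicate plates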
HEK293 MPD ctr-2 = parental HEK293 membrane potential modulation, confirmation, counter-screen for TRPC6 modulator project, cell-based | hit rate 51% among 2,400 | AID 488924, 2010 | membrane potential signal change, % at 10 µM | membrane potential dye fluorescence | shares compounds with TRPC6 inh;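 active means membrane potential signal moves up or down beyond 5 SD from buffer-only wells, on both duplicate plates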
HEK293 MPD ctr 2-2 = second check of TRPC6 modulator effects in parental HEK293 cells. shares compounds with TRPC6 inh. membrane potential dye fluorescence; after compound, maximal acetylcholine stimulation. inhibition, % at 10 µM. hit rate 14% among 2,400. AID 488926;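 active means membrane potential signal drops by more than 5 SD from the mean control signal, in both duplicate plates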
TRPC4 ctr mod = TRPC4 modulation by TRPC6 hit compounds, confirmation, selectivity assay for TRPC6 modulator project, cell-based, HEK293 TRPC4/mu-opioid, membrane potential dye, mouse. hit rate 69% among 2,400. shares compounds with TRPC6 inh. percent change from control (negative = decrease, positive = increase), % at 10 µM. membrane potential fluorescence;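 active means membrane potential signal moved up or down beyond 5 SD of buffer control wells, in both duplicate plates, actives on both sides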
TRPC4 ctr inh 2 = second check of whether TRPC6 modulators also affect mouse TRPC4 | shares compounds with TRPC6 inh | HEK293 TRPC4/mu-opioid, membrane potential dye fluorescence; stimulated with maximal-effect DAMGO | inhibition, % at 10 µM | hit rate 55% among 2,400 | AID 488928;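 active means drop in membrane potential signal beyond 5 SD of the control wells in both duplicate plates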;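 further: TRPC4 counter screen for TRPC6 hits run under conditions tuned for TRPC6 not TRPC4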
TRPC6 block conf = mouse TRPC6 channel inhibitors, confirmation, HEK293 cells, membrane potential dye, duplicate; AID 488960, 2010; inhibition, % at 10 µM; shares compounds with TRPC6 inh; ACh-evoked depolarization; hit rate 43% among 3,300;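 active means fluorescence ratio falls more than 5 SD below the full-stimulation control mean, in both duplicate runs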;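 further: integrated fluorescence ratio of peak minus minimum over baseline after agonist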
TRPC6 act confirm = mouse TRPC6 channel activators, confirmation, HEK293 cells, membrane potential dye, duplicate. shares compounds with TRPC6 inh. HEK293-TRPC6 membrane potential dye fluorescence, FDSS. activation, % at 10 µM. hit rate 11% among 2,800;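 active means ratio signal rise beyond 5 SD above unstimulated control wells' mean, seen in both duplicate runs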
Each line names hits and unclear results; the compound was inactive in the other large screens (follow-up assays come after a bar, where shown).

CCOC(=O)C1=C(C)N=C2SC(C(=O)OC)=CC(=O)N2C1c1cc(OC)c(OC)c(OC)c1 (stereo not drawn)	none
CNC(=O)c1cc2cc(OC)ccc2oc1=O	none
CC(C)(C)c1ccc(OCCCCCCN2CCNCC2)cc1	TRPC6 inh -7.7 | TRPC4 sel inh 2 52% | TRPC4 spec -0.1% | HEK293 MPD ctr 2-1 inactive | HEK293 MPD ctr-1 2.7% | TRPC6 block conf 61% | TRPC6 act confirm inactive
Cc1cccc2sc(N3CCN(C(=O)c4cccs4)CC3)nc12	TRPC6 inh -5.4 | HEK293 MPD ctr-2 inactive | HEK293 MPD ctr 2-2 inactive | TRPC4 ctr mod 14% | TRPC4 ctr inh 2 32% | TRPC6 block conf 47%
Cc1onc(-c2c(Cl)cccc2Cl)c1C(=O)N1CCc2ccccc21	TRPC6 inh -5.1 | HEK293 MPD ctr-2 inactive | HEK293 MPD ctr 2-2 inactive | TRPC4 ctr mod 12% | TRPC4 ctr inh 2 inactive | TRPC6 block conf inactive | TRPC6 act confirm inactive
Cc1ccc2nc(NCc3ccccc3)c(C=NCc3ccccc3)c(=O)n2c1	none
CCOC(=O)c1c(C)n(C)c2ccc(O)c(CN3CCN(C)CC3)c12	none
COc1ccccc1C(=O)NCC(c1cccnc1)N(C)C (stereo not drawn)	none
c1ccc2c(c1)nc(N1CCCCCC1)c1ccccc12	none
COc1ccccc1-c1coc2c(CN3CCCC(C)C3)c(O)ccc2c1=O (stereo not drawn)	TRPC6 inh -5.9 | HEK293 MPD ctr-2 inactive | HEK293 MPD ctr 2-2 inactive | TRPC4 ctr mod inactive | TRPC4 ctr inh 2 inactive | TRPC6 block conf inactive | TRPC6 act confirm inactive
Cc1ccccc1NC(=S)NNC(=O)c1csc2c1CCC(C)C2 (stereo not drawn)	none
CN(C)CCC(Oc1ccccc1OCc1ccccc1)c1ccccc1 (stereo not drawn)	TRPC6 inh -5.9 | HEK293 MPD ctr-2 257% | HEK293 MPD ctr 2-2 inactive | TRPC4 ctr mod 49% | TRPC4 ctr inh 2 85% | TRPC6 block conf 44%
CCOC(=O)c1cnc2ccc(OC)cc2c1Nc1ccc2c(c1)OCCO2	TRPC6 inh -7.5 | TRPC4 sel inh 2 inactive | TRPC4 spec -14% | HEK293 MPD ctr 2-1 inactive | HEK293 MPD ctr-1 -292% | TRPC6 block conf inactive | TRPC6 act confirm inactive
Cc1ccc(NS(=O)(=O)c2ccc3c(c2)NC(=O)CCS3)c(C)c1	none
CC1=NOC(=O)/C1=C/c1ccc(N(C)C)cc1	none
Cc1c(C(=O)OCC(C)(C)CN(C)C)oc2ccccc12	none
NC(=O)CSc1nc2ccccc2c(=O)n1CCc1ccccc1	none
O=C(Nc1ccccc1N1CCCCC1)c1ccc(Cl)c([N+](=O)[O-])c1	none
Cc1cccc(NC(=O)CCNS(=O)(=O)c2ccc(Cl)cc2)c1	TRPC6 inh -5.1 | HEK293 MPD ctr-2 inactive | HEK293 MPD ctr 2-2 inactive | TRPC4 ctr mod inactive | TRPC4 ctr inh 2 inactive | TRPC6 block conf inactive | TRPC6 act confirm inactive
CCCc1ncc(C(O)(c2ccccc2)c2ccccc2)n1C	TRPC6 inh -8.76 | TRPC4 sel inh 2 inactive | TRPC4 spec 21.8% | HEK293 MPD ctr 2-1 inactive | HEK293 MPD ctr-1 15.5% | TRPC6 block conf 57.6%
CC(C)NC(=O)N(Cc1ccccc1)Cc1cccs1	none
CN(C)CCCN(C(=O)c1ccc(S(=O)(=O)N(C)C)cc1)c1nc2cc3c(cc2s1)OCO3	TRPC6 inh -5 | HEK293 MPD ctr-2 inactive | HEK293 MPD ctr 2-2 inactive | TRPC4 ctr mod -14% | TRPC4 ctr inh 2 55% | TRPC6 block conf inactive | TRPC6 act confirm inactive
CN(C)CCCNc1nc2sc3c(c2c(=O)n1CCc1ccccc1)CCCCC3	TRPC6 inh -7 | TRPC4 sel inh 2 74% | TRPC4 spec -11% | HEK293 MPD ctr 2-1 inactive | HEK293 MPD ctr-1 inactive | TRPC6 block conf inactive | TRPC6 act confirm inactive
CC1CCCN(C(=O)CN(C)S(=O)(=O)c2ccc3c(c2)c(=O)n(C)c(=O)n3C)C1 (stereo not drawn)	none
COC(=O)C1=C(COc2ccccc2)NC(=O)NC1c1ccc(Br)cc1 (stereo not drawn)	none

Source: PubChem (Johns Hopkins Ion Channel Center)
